Reference: ChEMBL document CHEMBL1123688, “Synthesis of 7,12-dihydropyrido[3,4-b:5,4-b']diindoles. A novel class of rigid, planar benzodiazepine receptor ligands” (J Med Chem, 1987)
Calls of active or inactive are those of the source. No cut-off for these calls is given here.

Columns and labels:
[1] = target: GABA-A receptor; anion channel; assay: Inhibition of [3H]-diazepam binding to GABA-A benzodiazepine receptor of rat cerebral cortical membranes; format: cell membranes, Membrane
[2] = test system: Mus musculus; assay: Convulsant effect in mice treated with subconvulsant (pentylenetetrazole) PTZ (40 mg/kg), ineffective at 30 mg/kg; format: functional, organism-based; design: dose 30 mg/kg
[3] = test system: Mus musculus; assay: Antagonism of Diazepam (2.5 mg/kg) anticonvulsant effect in mice treated with (pentylenetetrazole) PTZ (80 mg/kg); format: functional
Method in brief: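 Adult male NIH-colony mice (20-25 g), groups of 10, got graded ip doses of test agent or vehicle (0.1 mL). Diazepam 2.5 mg/kg ip followed 15 min later, then PTZ 80 mg/kg 15 min after that. Score: tonic-clonic convulsions. ED50 = dose that blocks diazepam's anticonvulsant effect in 50% of mice.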

[4] = organism: Mus musculus; assay: In vitro ability to induce convulsions in mice
[5] = test system: Mus musculus; assay: Protection of mice against maximal electroshock (MES)-induced convulsions after administration of 38 mg/kg; format: functional
[6] = test system: Mus musculus; assay: Convulsant effect in mice treated with subconvulsant (pentylenetetrazole) PTZ (40 mg/kg); format: functional

SMILES	IC50 [1] [nM]	ED50 [3] [mg/kg]	also measured
Clc1cccc2[nH]c3c4c5ccccc5nc-4c[nH]c3c12	715		
Fc1ccc2[nH]c3c4c5ccccc5nc-4c[nH]c3c2c1	16	24	ED50 [2]: inactive
CN1C(=O)CN=C(c2ccccc2)c2cc(Cl)ccc21 [DIAZEPAM]			ED50 [4]: 3.4 mg/kg; Survivors [5]: 100%
Fc1cccc2c1[nH]c1c3c4ccccc4nc-3c[nH]c12	12		
Clc1ccc2[nH]c3c4c5ccccc5nc-4c[nH]c3c2c1	2150		
Clc1ccc2c(c1)[nH]c1c2ncc2[nH]c3ccccc3c21	10	2.5	ED50 [2]: inactive
COc1ccc2[nH]c3c4c5ccccc5nc-4c[nH]c3c2c1	890		
COc1ccc2c(c1)[nH]c1c2ncc2[nH]c3ccccc3c21	8	3.9	ED50 [6]: 7 mg/kg
c1ccc2c(c1)[nH]c1c2ncc2[nH]c3ccccc3c21	4	21.3	ED50 [6]: 15.1 mg/kg
Clc1cccc2c1[nH]c1c3c4ccccc4nc-3c[nH]c12	80		
Fc1ccc2c(c1)[nH]c1c3c4ccccc4nc-3c[nH]c12	7		
